Measurements taken from ChEMBL document CHEMBL4689842, “EUbOPEN Chemogenomics Library wave 1” (2021).

Legend:
HEK-293T = assay: Incucyte cell viability with HEK293T; format: toxicity, cell-based; conditions: human, 10 µM, compound concentration 10 uM; note: filed as whole numbers so only -1 and 0 and 1 occur
U2OS = assay: Multiplex assay against U2OS; format: toxicity, cell-based; conditions: human
Method in brief: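 On a CQ1 microscope at 37°C and 5% CO2, live cells were imaged after compound addition. They had been stained at seeding with Hoechst33342, BioTracker Green Microtubule Cytoskeleton Dye, MitoTracker Red and Annexin V Alexa Fluor 680. CellPathfinder machine-learning gating assigned cells to Hoechst high-intensity objects or normal cells, normal cells to healthy, pyknosed or fragmented nuclei, and pyknosed cells to mitotic or apoptotic. Tubulin, mitochondrial-mass and membrane-permeability phenotypes are per cents of healthy-nucleus cells.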

[1] = 12 h, 1 µM, compound concentration 1 uM, replicate 1
[2] = 12 h, 1 µM, compound concentration 1 uM, replicate 2
[3] = 12 h, 10 µM, compound concentration 10 uM, replicate 1
[4] = 12 h, 10 µM, compound concentration 10 uM, replicate 2
[5] = 24 h, 1 µM, compound concentration 1 uM, replicate 1
[6] = 24 h, 1 µM, compound concentration 1 uM, replicate 2
[7] = 24 h, 10 µM, compound concentration 10 uM, replicate 1
[8] = 24 h, 10 µM, compound concentration 10 uM, replicate 2
[9] = 48 h, 1 µM, compound concentration 1 uM, replicate 1
[10] = 48 h, 1 µM, compound concentration 1 uM, replicate 2
[11] = 48 h, 10 µM, compound concentration 10 uM, replicate 1
[12] = 48 h, 10 µM, compound concentration 10 uM, replicate 2

CN(c1cc(C(F)(F)F)nc(OCCC(=O)O)n1)c1cccc2c1CCC2
Growth Rate (HEK-293T; 0 h, replicate number 1, timepoint 0 hours): 0
Growth Rate (HEK-293T; 6 h, replicate number 2, timepoint 6 hours): 0
Growth Rate (HEK-293T; 12 h, replicate number 1, timepoint 12 hours): 1
Growth Rate (HEK-293T; 18 h, replicate number 1, timepoint 18 hours): 1
Growth Rate (HEK-293T; 24 h, replicate number 1, timepoint 24 hours): 1
Population Apoptotic (%) (U2OS; [1]): 33%
Population Fragmented Nuclei (%) (U2OS; [1]): 24%
Population Healthy Nuclei (%) (U2OS; [1]): 64%
Population Hoechst High Intensity Objects (%) (U2OS; [1]): 11%
Population Membrane Permeable-Phenotype (%) (U2OS; [1]): 8%
Population Mitochondria Different-Phenotype (%) (U2OS; [1]): 12%
Population Mitotic Cells (%) (U2OS; [1]): 66%
Population Normal (%) (U2OS; [1]): 88%
Population Pyknosed Nuclei (%) (U2OS; [1]): 11%
Population Tubulin-Different-Phenotype (%) (U2OS; [1]): 10%
Total Cell Count (U2OS; [1]): 191
Population Apoptotic (%) (U2OS; [2]): 0%
Population Fragmented Nuclei (%) (U2OS; [2]): 9%
Population Healthy Nuclei (%) (U2OS; [2]): 80%
Population Hoechst High Intensity Objects (%) (U2OS; [2]): 12%
Population Membrane Permeable-Phenotype (%) (U2OS; [2]): 4%
Population Mitochondria Different-Phenotype (%) (U2OS; [2]): 20%
Population Mitotic Cells (%) (U2OS; [2]): 100%
Population Normal (%) (U2OS; [2]): 87%
Population Pyknosed Nuclei (%) (U2OS; [2]): 9%
Population Tubulin-Different-Phenotype (%) (U2OS; [2]): 28%
Total Cell Count (U2OS; [2]): 65
Population Apoptotic (%) (U2OS; [3]): 23%
Population Fragmented Nuclei (%) (U2OS; [3]): 11%
Population Healthy Nuclei (%) (U2OS; [3]): 77%
Population Hoechst High Intensity Objects (%) (U2OS; [3]): 5%
Population Membrane Permeable-Phenotype (%) (U2OS; [3]): 9%
Population Mitochondria Different-Phenotype (%) (U2OS; [3]): 13%
Population Mitotic Cells (%) (U2OS; [3]): 76%
Population Normal (%) (U2OS; [3]): 94%
Population Pyknosed Nuclei (%) (U2OS; [3]): 11%
Population Tubulin-Different-Phenotype (%) (U2OS; [3]): 15%
Total Cell Count (U2OS; [3]): 149
Population Apoptotic (%) (U2OS; [4]): 0%
Population Fragmented Nuclei (%) (U2OS; [4]): 13%
Population Healthy Nuclei (%) (U2OS; [4]): 86%
Population Hoechst High Intensity Objects (%) (U2OS; [4]): 14%
Population Membrane Permeable-Phenotype (%) (U2OS; [4]): 4%
Population Mitochondria Different-Phenotype (%) (U2OS; [4]): 10%
Population Mitotic Cells (%) (U2OS; [4]): 0%
Population Normal (%) (U2OS; [4]): 85%
Population Pyknosed Nuclei (%) (U2OS; [4]): 0%
Population Tubulin-Different-Phenotype (%) (U2OS; [4]): 30%
Total Cell Count (U2OS; [4]): 71
Population Apoptotic (%) (U2OS; [5]): 40%
Population Fragmented Nuclei (%) (U2OS; [5]): 16%
Population Healthy Nuclei (%) (U2OS; [5]): 77%
Population Hoechst High Intensity Objects (%) (U2OS; [5]): 7%
Population Membrane Permeable-Phenotype (%) (U2OS; [5]): 6%
Population Mitochondria Different-Phenotype (%) (U2OS; [5]): 10%
Population Mitotic Cells (%) (U2OS; [5]): 60%
Population Normal (%) (U2OS; [5]): 92%
Population Pyknosed Nuclei (%) (U2OS; [5]): 6%
Population Tubulin-Different-Phenotype (%) (U2OS; [5]): 5%
Total Cell Count (U2OS; [5]): 200
Population Apoptotic (%) (U2OS; [6]): 0%
Population Fragmented Nuclei (%) (U2OS; [6]): 4%
Population Healthy Nuclei (%) (U2OS; [6]): 95%
Population Hoechst High Intensity Objects (%) (U2OS; [6]): 8%
Population Membrane Permeable-Phenotype (%) (U2OS; [6]): 2%
Population Mitochondria Different-Phenotype (%) (U2OS; [6]): 13%
Population Mitotic Cells (%) (U2OS; [6]): 0%
Population Normal (%) (U2OS; [6]): 91%
Population Pyknosed Nuclei (%) (U2OS; [6]): 0%
Population Tubulin-Different-Phenotype (%) (U2OS; [6]): 30%
Total Cell Count (U2OS; [6]): 68
Population Apoptotic (%) (U2OS; [7]): 52%
Population Fragmented Nuclei (%) (U2OS; [7]): 8%
Population Healthy Nuclei (%) (U2OS; [7]): 84%
Population Hoechst High Intensity Objects (%) (U2OS; [7]): 3%
Population Membrane Permeable-Phenotype (%) (U2OS; [7]): 5%
Population Mitochondria Different-Phenotype (%) (U2OS; [7]): 10%
Population Mitotic Cells (%) (U2OS; [7]): 47%
Population Normal (%) (U2OS; [7]): 96%
Population Pyknosed Nuclei (%) (U2OS; [7]): 7%
Population Tubulin-Different-Phenotype (%) (U2OS; [7]): 14%
Total Cell Count (U2OS; [7]): 176
Population Apoptotic (%) (U2OS; [8]): 0%
Population Fragmented Nuclei (%) (U2OS; [8]): 13%
Population Healthy Nuclei (%) (U2OS; [8]): 81%
Population Hoechst High Intensity Objects (%) (U2OS; [8]): 13%
Population Membrane Permeable-Phenotype (%) (U2OS; [8]): 3%
Population Mitochondria Different-Phenotype (%) (U2OS; [8]): 13%
Population Mitotic Cells (%) (U2OS; [8]): 100%
Population Normal (%) (U2OS; [8]): 86%
Population Pyknosed Nuclei (%) (U2OS; [8]): 5%
Population Tubulin-Different-Phenotype (%) (U2OS; [8]): 44%
Total Cell Count (U2OS; [8]): 79
Population Apoptotic (%) (U2OS; [9]): 43%
Population Fragmented Nuclei (%) (U2OS; [9]): 7%
Population Healthy Nuclei (%) (U2OS; [9]): 86%
Population Hoechst High Intensity Objects (%) (U2OS; [9]): 5%
Population Membrane Permeable-Phenotype (%) (U2OS; [9]): 4%
Population Mitotic Cells (%) (U2OS; [9]): 56%
Population Normal (%) (U2OS; [9]): 94%
Population Pyknosed Nuclei (%) (U2OS; [9]): 6%
Population Tubulin-Different-Phenotype (%) (U2OS; [9]): 8%
Total Cell Count (U2OS; [9]): 200
Population Apoptotic (%) (U2OS; [10]): 40%
Population Fragmented Nuclei (%) (U2OS; [10]): 6%
Population Healthy Nuclei (%) (U2OS; [10]): 88%
Population Hoechst High Intensity Objects (%) (U2OS; [10]): 6%
Population Membrane Permeable-Phenotype (%) (U2OS; [10]): 5%
Population Mitochondria Different-Phenotype (%) (U2OS; [10]): 15%
Population Mitotic Cells (%) (U2OS; [10]): 60%
Population Normal (%) (U2OS; [10]): 93%
Population Pyknosed Nuclei (%) (U2OS; [10]): 4%
Population Tubulin-Different-Phenotype (%) (U2OS; [10]): 24%
Total Cell Count (U2OS; [10]): 81
Population Apoptotic (%) (U2OS; [11]): 50%
Population Fragmented Nuclei (%) (U2OS; [11]): 5%
Population Healthy Nuclei (%) (U2OS; [11]): 89%
Population Hoechst High Intensity Objects (%) (U2OS; [11]): 2%
Population Membrane Permeable-Phenotype (%) (U2OS; [11]): 2%
Population Mitochondria Different-Phenotype (%) (U2OS; [11]): 9%
Population Mitotic Cells (%) (U2OS; [11]): 50%
Population Normal (%) (U2OS; [11]): 97%
Population Pyknosed Nuclei (%) (U2OS; [11]): 4%
Population Tubulin-Different-Phenotype (%) (U2OS; [11]): 15%
Total Cell Count (U2OS; [11]): 251
Population Apoptotic (%) (U2OS; [12]): 20%
Population Fragmented Nuclei (%) (U2OS; [12]): 8%
Population Healthy Nuclei (%) (U2OS; [12]): 87%
Population Hoechst High Intensity Objects (%) (U2OS; [12]): 6%
Population Membrane Permeable-Phenotype (%) (U2OS; [12]): 1%
Population Mitochondria Different-Phenotype (%) (U2OS; [12]): 6%
Population Mitotic Cells (%) (U2OS; [12]): 80%
Population Normal (%) (U2OS; [12]): 93%
Population Pyknosed Nuclei (%) (U2OS; [12]): 3%
Population Tubulin-Different-Phenotype (%) (U2OS; [12]): 38%
Total Cell Count (U2OS; [12]): 113
